# Test results from ChEMBL document CHEMBL2040806, “Synthesis and biological evaluation of analogs of the marine alkaloids granulatimide and isogranulatimide” (Eur J Med Chem, 2012).
# Tested on: HCT-116
# Assay: Cell cycle arrest in p53 double-mutant human HCT116 cells assessed as mitotic index after 24 hrs by flow cytometric analysis
# Format: functional
# Set-up: concentration or dose not given beside the values
# Settings: not given
# Summary of the method: (§1)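 HCT116 p53-/- cells pretreated with etoposide for 1 h, then released into drug-free medium with or without inhibitor for 23 h; nocodazole added to trap cells exiting G2/M. Mitotic cells scored by phospho-histone H3 labeling and DNA content (propidium iodide) by flow cytometry.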
row,Structure (SMILES),Activity
1,O=C1NC(=O)c2c1c1c3ccccc3[nH]c1n1cncc21 [ISOGRANULATIMIDE],17.2%
2,O=C1NC(=O)c2c1c1[nH]cnc1c1[nH]c3ccccc3c21 [GRANULATIMIDE],19.4%
3,Cc1ccc2[nH]c(-c3ccc[nH]3)cc2c1,5%
4,Cc1ccc2[nH]c3c4cn[nH]c4c4c(c3c2c1)C(=O)NC4=O,0%

# Tested on: HCT-116
# Assay: Cell cycle arrest in p53 double-mutant human HCT116 cells assessed as mitotic index at 300 nM after 24 hrs by flow cytometric analysis
# Format: functional
# Settings: not given
# Summary of the method: as §1
row,Structure (SMILES),Activity
1,NC(=O)Nc1cc(-c2cccc(F)c2)sc1C(=O)N[C@H]1CCCNC1 [AZD-7762],75%

# Tested on: MCF7
# Assay: Cytotoxicity against human MCF7 cells after 72 hrs by MTT assay
# Format: functional, cell-based
# Settings: MCF7, 72 h
row,Structure (SMILES),IC50
1,O=C1NC(=O)c2c1c1c3ccccc3[nH]c1n1cncc21 [ISOGRANULATIMIDE],99 µM
2,O=C1NC(=O)c2c1c1[nH]cnc1c1[nH]c3ccccc3c21 [GRANULATIMIDE],46 µM

# Molecular target: Glycogen synthase kinase-3 (Sus scrofa, UniProt B2LUN4+I6LNT8)
# Assay: Inhibition of porcine brain GSK3alpha/beta using GS1 as substrate
# Settings: not given
row,Structure (SMILES),IC50
1,Cc1ccc2[nH]c3c4cn[nH]c4c4c(c3c2c1)C(=O)NC4=O,0.17 µM
2,O=C1NC(=O)c2c1c1[nH]ncc1c1[nH]c3ccccc3c21,0.9 µM

# Tested on: PC-3
# Assay: Cytotoxicity against human PC3 cells after 72 hrs by MTT assay
# Format: functional, cell-based
# Settings: PC-3, 72 h
row,Structure (SMILES),IC50
1,O=C1NC(=O)c2c1c1c3ccccc3[nH]c1n1cncc21 [ISOGRANULATIMIDE],91 µM
2,O=C1NC(=O)c2c1c1[nH]cnc1c1[nH]c3ccccc3c21 [GRANULATIMIDE],11 µM
3,Cc1ccc2[nH]c3c4cn[nH]c4c4c(c3c2c1)C(=O)NC4=O,> 100 µM
4,COc1ccc2[nH]c3c4cn[nH]c4c4c(c3c2c1)C(=O)NC4=O,> 100 µM
5,O=C1NC(=O)c2c1c1[nH]ncc1c1[nH]c3ccccc3c21,> 100 µM

# Molecular target: Dual specificity tyrosine-phosphorylation-regulated kinase 1A (Rattus norvegicus, UniProt Q63470)
# Assay: Inhibition of GST-fused rat recombinant DYRK1A expressed in Escherichia coli using Woodtide as substrate and [gamma-33P] after 30 mins by scintillation counting
# Settings: not given
row,Structure (SMILES),IC50
1,Cc1ccc2[nH]c3c4cn[nH]c4c4c(c3c2c1)C(=O)NC4=O,1.4 µM
2,O=C1NC(=O)c2c1c1[nH]ncc1c1[nH]c3ccccc3c21,1.7 µM

# Tested on: not listed separately
# Assay: Inhibition of porcine brain CK1delta/epsilon using CKS peptide as substrate
# Set-up: species or system Sus scrofa
# Settings: not given
row,Structure (SMILES),IC50
1,Cc1ccc2[nH]c3c4cn[nH]c4c4c(c3c2c1)C(=O)NC4=O,0.23 µM
2,O=C1NC(=O)c2c1c1[nH]ncc1c1[nH]c3ccccc3c21,2.6 µM

# Tested on: not listed separately
# Assay: Cytotoxicity against human Hs683 cells after 72 hrs by MTT assay
# Format: functional, cell-based
# Settings: Hs 683, 72 h
row,Structure (SMILES),IC50
1,O=C1NC(=O)c2c1c1c3ccccc3[nH]c1n1cncc21 [ISOGRANULATIMIDE],> 100 µM
2,O=C1NC(=O)c2c1c1[nH]cnc1c1[nH]c3ccccc3c21 [GRANULATIMIDE],23 µM
3,Cc1ccc2[nH]c3c4cn[nH]c4c4c(c3c2c1)C(=O)NC4=O,> 100 µM
4,COc1ccc2[nH]c3c4cn[nH]c4c4c(c3c2c1)C(=O)NC4=O,45 µM
5,O=C1NC(=O)c2c1c1[nH]ncc1c1[nH]c3ccccc3c21,93 µM

# Tested on: B16-F10
# Assay: Cytotoxicity against mouse B16F10 cells after 72 hrs by MTT assay
# Format: functional, cell-based
# Settings: B16-F10, 72 h
row,Structure (SMILES),IC50
1,O=C1NC(=O)c2c1c1c3ccccc3[nH]c1n1cncc21 [ISOGRANULATIMIDE],35 µM
2,O=C1NC(=O)c2c1c1[nH]cnc1c1[nH]c3ccccc3c21 [GRANULATIMIDE],5 µM
3,Cc1ccc2[nH]c3c4cn[nH]c4c4c(c3c2c1)C(=O)NC4=O,2 µM
4,COc1ccc2[nH]c3c4cn[nH]c4c4c(c3c2c1)C(=O)NC4=O,37 µM
5,O=C1NC(=O)c2c1c1[nH]ncc1c1[nH]c3ccccc3c21,75 µM

# Tested on: A549
# Assay: Cytotoxicity against human A549 cells after 72 hrs by MTT assay
# Format: functional, cell-based
# Settings: A549, 72 h
row,Structure (SMILES),IC50
1,O=C1NC(=O)c2c1c1c3ccccc3[nH]c1n1cncc21 [ISOGRANULATIMIDE],79 µM
2,O=C1NC(=O)c2c1c1[nH]cnc1c1[nH]c3ccccc3c21 [GRANULATIMIDE],18 µM
3,Cc1ccc2[nH]c3c4cn[nH]c4c4c(c3c2c1)C(=O)NC4=O,> 100 µM
4,COc1ccc2[nH]c3c4cn[nH]c4c4c(c3c2c1)C(=O)NC4=O,> 100 µM
5,O=C1NC(=O)c2c1c1[nH]ncc1c1[nH]c3ccccc3c21,> 100 µM

# Tested on: LoVo
# Assay: Cytotoxicity against human LoVo cells after 72 hrs by MTT assay
# Format: functional, cell-based
# Settings: not given
row,Structure (SMILES),IC50
1,O=C1NC(=O)c2c1c1c3ccccc3[nH]c1n1cncc21 [ISOGRANULATIMIDE],62 µM
2,O=C1NC(=O)c2c1c1[nH]cnc1c1[nH]c3ccccc3c21 [GRANULATIMIDE],3 µM
3,Cc1ccc2[nH]c3c4cn[nH]c4c4c(c3c2c1)C(=O)NC4=O,5 µM
4,COc1ccc2[nH]c3c4cn[nH]c4c4c(c3c2c1)C(=O)NC4=O,42 µM
5,O=C1NC(=O)c2c1c1[nH]ncc1c1[nH]c3ccccc3c21,44 µM

# Molecular target: Dual specificity protein kinase CLK1 (Mus musculus, UniProt P22518)
# Assay: Inhibition of GST-fused mouse recombinant CLK1 expressed in Escherichia coli using RS peptide as substrate
# Settings: not given
# Summary of the method: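 Blanks subtracted, activity as % of uninhibited maximum, DMSO dilution controls, IC50 from dose-response curves.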
# Sequence of Dual specificity protein kinase CLK1 (P22518 whole entry, the tested form may be a part): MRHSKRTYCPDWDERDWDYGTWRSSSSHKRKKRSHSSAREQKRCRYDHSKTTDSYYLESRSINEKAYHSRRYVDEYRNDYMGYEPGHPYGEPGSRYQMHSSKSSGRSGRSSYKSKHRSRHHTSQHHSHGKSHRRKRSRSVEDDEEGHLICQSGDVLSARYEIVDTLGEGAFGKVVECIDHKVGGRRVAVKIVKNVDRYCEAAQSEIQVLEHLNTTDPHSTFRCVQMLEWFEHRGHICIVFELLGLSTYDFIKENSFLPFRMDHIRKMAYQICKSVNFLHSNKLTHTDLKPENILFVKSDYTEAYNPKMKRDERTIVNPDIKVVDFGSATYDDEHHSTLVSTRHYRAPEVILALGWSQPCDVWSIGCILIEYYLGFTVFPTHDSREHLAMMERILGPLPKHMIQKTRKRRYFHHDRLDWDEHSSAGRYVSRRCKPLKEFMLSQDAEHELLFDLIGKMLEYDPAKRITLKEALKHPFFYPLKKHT
row,Structure (SMILES),IC50
1,Cc1ccc2[nH]c3c4cn[nH]c4c4c(c3c2c1)C(=O)NC4=O,0.13 µM
2,O=C1NC(=O)c2c1c1[nH]ncc1c1[nH]c3ccccc3c21,0.42 µM

# Molecular target: Cyclin-dependent kinase 5/CDK5 activator 1 (Homo sapiens, UniProt Q00535)
# Assay: Inhibition of human recombinant CDK5/p25
# Format: protein-complex assay
# Settings: not given
# Summary of the method: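 Human recombinant CDK5/p25 assayed in triplicate in buffer C with 1 mg/ml histone H1 at 30 °C, 15 µM ATP final. Activity as % of uninhibited control after blank subtraction; IC50 from dose-response curves.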
# Sequence of Cyclin-dependent kinase 5/CDK5 activator 1 (Q00535 whole entry): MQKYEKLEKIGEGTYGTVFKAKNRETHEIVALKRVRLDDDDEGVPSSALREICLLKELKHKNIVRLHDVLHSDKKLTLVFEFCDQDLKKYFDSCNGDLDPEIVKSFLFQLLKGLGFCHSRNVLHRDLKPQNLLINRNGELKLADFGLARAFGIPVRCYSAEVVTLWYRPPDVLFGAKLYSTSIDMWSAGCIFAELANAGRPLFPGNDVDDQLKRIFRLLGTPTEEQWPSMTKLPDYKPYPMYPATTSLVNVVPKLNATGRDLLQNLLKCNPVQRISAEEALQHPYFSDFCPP
# Sequence of Cyclin-dependent kinase 5/CDK5 activator 1 (Q15078 whole entry, further chain): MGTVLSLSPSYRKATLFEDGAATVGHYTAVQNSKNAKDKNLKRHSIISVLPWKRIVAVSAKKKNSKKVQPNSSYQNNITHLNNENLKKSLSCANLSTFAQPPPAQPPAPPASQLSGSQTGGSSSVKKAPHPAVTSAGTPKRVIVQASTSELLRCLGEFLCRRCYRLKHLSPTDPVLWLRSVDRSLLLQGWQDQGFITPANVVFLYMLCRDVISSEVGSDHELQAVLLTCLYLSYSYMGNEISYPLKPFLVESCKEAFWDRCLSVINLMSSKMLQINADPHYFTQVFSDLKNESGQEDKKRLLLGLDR
row,Structure (SMILES),IC50
1,Cc1ccc2[nH]c3c4cn[nH]c4c4c(c3c2c1)C(=O)NC4=O,0.31 µM
2,O=C1NC(=O)c2c1c1[nH]ncc1c1[nH]c3ccccc3c21,0.91 µM

# Tested on: not listed separately
# Assay: Cytotoxicity against p53-mutant human U373 cells after 72 hrs by MTT assay
# Format: functional, cell-based, U-373MG ATCC
# Settings: U373 MG
row,Structure (SMILES),IC50
1,O=C1NC(=O)c2c1c1c3ccccc3[nH]c1n1cncc21 [ISOGRANULATIMIDE],> 100 µM
2,O=C1NC(=O)c2c1c1[nH]cnc1c1[nH]c3ccccc3c21 [GRANULATIMIDE],6 µM
3,Cc1ccc2[nH]c3c4cn[nH]c4c4c(c3c2c1)C(=O)NC4=O,> 100 µM
4,COc1ccc2[nH]c3c4cn[nH]c4c4c(c3c2c1)C(=O)NC4=O,51 µM
5,O=C1NC(=O)c2c1c1[nH]ncc1c1[nH]c3ccccc3c21,> 100 µM
